Each structure is given as a SMILES string. Values after ≈ are worked out from the molar mass of the structure shown.

The test system of assay [1] is Human alphaherpesvirus 3. Description: Antiviral activity against TK- VZV 07/10 in human embryonic lung cells. Conditions: Human alphaherpesvirus 3, 07/10, lung. Format: functional, organism-based.
Assay [2] relates to Cytomegalovirus. Put plainly: Antiviral activity against Cytomegalovirus AD169 in human embryonic lung cells. The conditions noted are these: Human betaherpesvirus 5, AD169, lung. Format: functional, organism-based. The procedure, abridged:
(§1)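 Human embryonic lung cell cultures were infected with cytomegalovirus, and the effect on viral plaque formation was scored. EC50 is the concentration, in µg/mL, that reduced virus plaque formation by 50%.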

In assay [3] the test system is HEL. Description: Cytotoxicity against HEL cells. Format: functional. Conditions: Homo sapiens. In outline: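 Cytotoxicity was measured in human embryonic lung cells as inhibition of cell growth. CC50 is the concentration, in µg/mL, that reduced cell growth by 50%.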
Assay [4] deals with HEL. Put plainly: Cytotoxicity as determined by alteration in the cell morphology of HEL cells. The conditions noted are these: Homo sapiens. The class given is functional. In outline:
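Human embryonic lung cells were examined by microscope for changes in morphology. MCC is the minimum concentration, in µg/mL, that caused a microscopically detectable alteration of cell morphology.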

Assay [5] deals with Cytomegalovirus. Description: Antiviral activity against Cytomegalovirus Davis in human embryonic lung cells. The class given is functional, organism-based. The conditions noted are these: Human betaherpesvirus 5, Davis. The procedure, abridged: as §1
Assay [6] concerns Human alphaherpesvirus 3. Put plainly: Antiviral activity against TK+ VZV OKA in human embryonic lung cells. Format: functional, organism-based. The conditions noted are these: Human alphaherpesvirus 3, OKA.
In a further assay the target is Adenosylhomocysteinase (Homo sapiens, UniProt P23526). Description: Inhibitory activity against AdoHcy Hydrolase. The procedure, abridged:
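Purified recombinant placental AdoHcy hydrolase was preincubated with inhibitor at several concentrations in assay buffer at 37 °C. Remaining activity was measured in the synthetic direction. Ki and kinact came from the Kitz–Wilson method. […] Irreversibility was checked by 24 h dialysis.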

Sequence of Adenosylhomocysteinase (P23526 whole entry): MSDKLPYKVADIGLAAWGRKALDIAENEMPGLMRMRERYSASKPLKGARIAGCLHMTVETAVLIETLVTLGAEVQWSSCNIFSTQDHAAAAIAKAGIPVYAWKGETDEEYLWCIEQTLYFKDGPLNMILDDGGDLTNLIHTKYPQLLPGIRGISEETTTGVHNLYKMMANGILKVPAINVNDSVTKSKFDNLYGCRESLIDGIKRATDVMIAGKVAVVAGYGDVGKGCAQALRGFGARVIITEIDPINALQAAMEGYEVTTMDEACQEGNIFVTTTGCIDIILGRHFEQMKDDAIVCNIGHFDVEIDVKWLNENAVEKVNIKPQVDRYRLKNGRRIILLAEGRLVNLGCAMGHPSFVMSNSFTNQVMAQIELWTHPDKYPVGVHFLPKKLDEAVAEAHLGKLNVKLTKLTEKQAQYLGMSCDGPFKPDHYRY

Usually EC50 stands for the concentration needed to bring the measured effect to its halfway point. Read a low EC50 as a more potent agent. Broadly, the CC50 is the concentration at which the toxic effect on the cells reaches its halfway point. The low end stands for greater toxicity to the cells, the high end for lower toxicity to the cells. Consider `N#C/C=C\[C@H]1O[C@@H](n2cnc3c(N)ncnc32)[C@H](O)[C@@H]1O`, for which the half-maximal effective concentration (EC50) in the assay on Human alphaherpesvirus 3 [1], in the assay on Cytomegalovirus [2], in the assay on Cytomegalovirus [5] and in the assay with Human alphaherpesvirus 3 [6] was more than 20 µg/mL each time. Moreover, the 50% cytotoxic concentration (CC50) in the assay on HEL [3] is more than 20 µg/mL. The MCC in the assay on HEL [4] amounted to 100 µg/mL.
Take `Nc1nc2c(ncn2COCCO)c(=O)[nH]1` [ACYCLOVIR]: half-maximal cytotoxicity in the assay with HEL [3] (CC50) was put at 118 µg/mL (≈ 524 µM). Besides, the MCC with HEL [4] was more than 400 µg/mL.
Regarding `N#C/C=C/[C@H]1O[C@@H](n2cnc3c(N)ncnc32)[C@H](O)[C@@H]1O`, the half-maximal effective concentration (EC50) in the assay on Human alphaherpesvirus 3 [1], in the assay with Cytomegalovirus [2], in the assay on Cytomegalovirus [5] and in the assay with Human alphaherpesvirus 3 [6] was more than 20 µg/mL in each case. In addition, the CC50 with HEL [3] worked out at 11 µg/mL (≈ 38.2 µM). Further, the MCC in the assay on HEL [4] was not below 20 µg/mL.
Consider `Nc1ccn(C[C@@H](CO)OCP(=O)(O)O)c(=O)n1.O.O` [CIDOFOVIR], for which the EC50 amounted to 0.49 µg/mL with Cytomegalovirus [2] and 0.64 µg/mL in the assay with Cytomegalovirus [5]. In the assay with HEL [3], this compound registered a CC50 of 23 µg/mL. Also, the MCC in the assay with HEL [4] is not below 400 µg/mL.
As usually defined, the Ki is a dissociation constant, usually derived from enzyme kinetics or from competition with a known ligand. High values mean lower affinity, low ones higher affinity. `N#C/C(Cl)=C\[C@H]1O[C@@H](n2cnc3c(N)ncnc32)[C@H](O)[C@@H]1O`: the half-maximal effective concentration (EC50) with Human alphaherpesvirus 3 [1] was 17 µg/mL (≈ 52.7 µM); in the assay with Cytomegalovirus [2], more than 20 µg/mL; in the assay on Cytomegalovirus [5], more than 20 µg/mL; in the assay with Human alphaherpesvirus 3 [6], 11 µg/mL (≈ 34.1 µM). In the assay with HEL [3], this compound displayed a CC50 of 1.2 µg/mL (≈ 3.72 µM). Besides, in the assay on HEL [4], the MCC turned out to be 100 µg/mL. Further, the Ki on Adenosylhomocysteinase was 17 µM.
In the case of `O=c1[nH]c(=O)n([C@H]2C[C@H](O)[C@@H](CO)O2)cc1/C=C/Br` [BRIVUDINE], the EC50 with Human alphaherpesvirus 3 [1] is 149 µg/mL (≈ 447 µM); with Human alphaherpesvirus 3 [6], 0.0051 µg/mL (≈ 0.0153 µM). In the assay on HEL [3], this compound displayed a CC50 of more than 200 µg/mL. The MCC in the assay on HEL [4] is more than 400 µg/mL.
With `Nc1nc2c(ncn2COC(CO)CO)c(=O)[nH]1` [GANCICLOVIR], the EC50 in the assay on Cytomegalovirus [2] and in the assay with Cytomegalovirus [5] was 3.2 µg/mL (≈ 12.5 µM) throughout. Besides, the midpoint of cytotoxicity in the assay on HEL [3], the CC50, lay at 34 µg/mL (≈ 133 µM). This compound also displayed an MCC with HEL [4] not below 400 µg/mL.

The values are drawn from ChEMBL document CHEMBL1149435, “Inactivation of S-adenosyl-L-homocysteine hydrolase by 6'-cyano-5',6'-didehydro-6'-deoxyhomoadenosine and 6'-chloro-6'-cyano-5',6'-didehydro-6'-deoxyhomoadenosine. Antiviral and cytotoxic effects” (J Med Chem, 2006).
